Laboratory results reported in ChEMBL document CHEMBL2384910, “Lead optimization of 5-amino-6-(2,2-dimethyl-5-oxo-4-phenylpiperazin-1-yl)-4-hydroxyhexanamides to reduce a cardiac safety issue: discovery of DS-8108b, an orally active renin inhibitor” (Bioorg Med Chem, 2013).
Substitutions are numbered along the chain they refer to.

Experiments:
[1] = biological target: T1, Renin (Macaca fascicularis) (UniProt Q6DLS0); experiment: Ratio of compound IC50 to aliskiren IC50 for renin in cynomolgus monkey plasma
T1 sequence (whole entry): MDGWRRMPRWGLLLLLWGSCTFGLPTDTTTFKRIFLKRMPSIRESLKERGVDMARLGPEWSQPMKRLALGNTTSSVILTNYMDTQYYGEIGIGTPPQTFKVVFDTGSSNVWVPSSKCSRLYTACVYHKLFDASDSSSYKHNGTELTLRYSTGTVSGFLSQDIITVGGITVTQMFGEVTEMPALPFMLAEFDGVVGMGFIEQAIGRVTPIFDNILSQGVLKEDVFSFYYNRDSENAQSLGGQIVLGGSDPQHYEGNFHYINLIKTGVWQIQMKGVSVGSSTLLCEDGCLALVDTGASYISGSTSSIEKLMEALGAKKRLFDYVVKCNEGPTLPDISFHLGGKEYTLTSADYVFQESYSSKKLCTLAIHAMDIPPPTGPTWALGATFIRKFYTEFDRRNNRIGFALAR

Renin [2] = biological target: T2, Renin (Macaca fascicularis, UniProt Q6DLS0); experiment: Inhibition of renin in cynomolgus monkey plasma after 1 hr by RIA
T2 sequence (Q6DLS0 whole entry): T1 sequence (whole entry)
Procedure, shortened: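 Pooled mixed-gender EDTA cynomolgus monkey plasma with pH adjusting solution and Inhibitor A, compound in 1% DMSO final, incubated 1 h at 37 °C. Angiotensin I by competitive RIA; uninhibited and 4 °C controls define % inhibition; IC50 from four-parameter fit; ratio is compound IC50 over aliskiren IC50 in same plasma batch; ≥2 replicates.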

Renin [3] = biological target: T3, Renin (Homo sapiens, UniProt P00797); experiment: Inhibition of human recombinant renin using Arg-Glu(EDANS)-Ile-His-Pro-Phe-His-Leu-Val-Ile-His-Thr-Lys (DABCYL)-Arg as substrate incubated for 10 mins prior to substrate addition measured after 90 mins by fluorescence assay
T3 sequence (P00797 whole entry): T1 sequence (whole entry) with A68T, L214I, A235S
Procedure, shortened: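 Trypsin-activated recombinant human renin in 50 mM Tris-HCl pH 7.9, 100 mM NaCl, preincubated with compound 10 min at room temperature; FRET substrate Arg-Glu(EDANS)…Lys(DABCYL)-Arg added, 90 min at 37 °C.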

Rattus norvegicus = experiment: Cardiotoxicity in Sprague-Dawley rat electrophysiology model assessed as QRS complex abnormalities at 10 mg/kg, iv by ECG analysis; assay type: toxicity, organism-based; set-up: dose 10 mg/kg, route intravenous; details: in vivo
Procedure, shortened: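 Male Sprague-Dawley rats anesthetized with inactin 100 mg/kg ip; surface lead II ECG recorded continuously. Compounds given as iv bolus via right jugular vein catheter after stabilization; QRS complex abnormality scored as no, moderate or severe change; n = 2 at 10 mg/kg.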

Cc1ccc(F)cc1N1CC(C)(C)N(C[C@H](N)[C@@H](O)C[C@H](C(=O)N[C@H]2C3CC4CC2C[C@](O)(C4)C3)C(C)C)CC1=O.O=C(O)/C=C/C(=O)O
Ratio IC50 [1]: 0.9 | IC50 (Renin [2]): 10 nM | IC50 (Renin [3]): 1.7 nM | Activity (Rattus norvegicus): Non-toxic

CC(C)[C@H](C[C@H](O)[C@@H](N)CN1CC(=O)N(c2ccccc2Cl)CC1(C)C)C(=O)Nc1cccnc1
Ratio IC50 [1]: 1.9 | IC50 (Renin [2]): 19 nM | IC50 (Renin [3]): 2.1 nM

Cc1cccc(NC(=O)[C@@H](C[C@H](O)[C@@H](N)CN2CC(=O)N(c3ccccc3Cl)CC2(C)C)C(C)C)n1.O=C(O)/C=C/C(=O)O
Ratio IC50 [1]: 7.3 | IC50 (Renin [2]): 47 nM | IC50 (Renin [3]): 5.6 nM | Activity (Rattus norvegicus): Toxic

CC(C)[C@H](C[C@H](O)[C@@H](N)CN1CC(=O)N(c2ccccc2Cl)CC1(C)C)C(=O)Nc1ccc(F)cc1F.O=C(O)/C=C/C(=O)O
Ratio IC50 [1]: 3 | IC50 (Renin [2]): 14 nM | IC50 (Renin [3]): 2 nM | Activity (Rattus norvegicus): Toxic

CC[C@H](C[C@H](O)[C@@H](N)CN1CC(=O)N(c2cc(F)ccc2Cl)CC1(C)C)C(=O)N[C@H]1C2CC3CC1C[C@](O)(C3)C2.O=C(O)/C=C/C(=O)O
Ratio IC50 [1]: 0.7 | IC50 (Renin [2]): 3.6 nM | IC50 (Renin [3]): 1.4 nM | Activity (Rattus norvegicus): Non-toxic

CC(C)CNC(=O)[C@@H](C[C@H](O)[C@@H](N)CN1CC(=O)N(c2ccccc2Cl)CC1(C)C)C(C)C.O=C(O)/C=C/C(=O)O
Ratio IC50 [1]: 0.7 | IC50 (Renin [2]): 4 nM | IC50 (Renin [3]): 1.4 nM | Activity (Rattus norvegicus): Toxic

CC(C)[C@H](C[C@H](O)[C@@H](N)CN1CC(=O)N(c2ccccc2Cl)CC1(C)C)C(=O)Nc1ccncc1.O=C(O)/C=C/C(=O)O
Ratio IC50 [1]: 1.5 | IC50 (Renin [2]): 15 nM | IC50 (Renin [3]): 1.6 nM | Activity (Rattus norvegicus): Toxic

CCCCNC(=O)[C@@H](C[C@H](O)[C@@H](N)CN1CC(=O)N(c2cc(F)ccc2Cl)CC1(C)C)C(C)C
Ratio IC50 [1]: 1.2

CC(C)[C@H](C[C@H](O)[C@@H](N)CN1CC(=O)N(c2cc(F)ccc2Cl)CC1(C)C)C(=O)N[C@H]1C2CC3CC1C[C@](O)(C3)C2.O=C(O)/C=C/C(=O)O
Ratio IC50 [1]: 0.7 | IC50 (Renin [2]): 7.8 nM | IC50 (Renin [3]): 1.9 nM | Activity (Rattus norvegicus): Non-toxic

Cc1ccc(F)cc1N1CC(C)(C)N(C[C@H](N)[C@@H](O)C[C@H](C(=O)Nc2cccnc2)C(C)C)CC1=O.O=C(O)/C=C/C(=O)O
Ratio IC50 [1]: 3.3 | IC50 (Renin [2]): 33 nM | IC50 (Renin [3]): 2.4 nM | Activity (Rattus norvegicus): Toxic

Cc1ccc(F)cc1N1CC(C)(C)N(C[C@H](N)[C@@H](O)C[C@@H](C)C(=O)NCC(C)(C)C)CC1=O.O=C(O)/C=C/C(=O)O
Ratio IC50 [1]: 0.6 | IC50 (Renin [2]): 3.4 nM | IC50 (Renin [3]): 1.1 nM | Activity (Rattus norvegicus): Toxic

Cc1ccc(F)cc1N1CC(C)(C)N(C[C@H](N)[C@@H](O)C[C@H](C(=O)NCC(C)(C)C(=O)O)C(C)C)CC1=O
Ratio IC50 [1]: 16 | IC50 (Renin [2]): 39 nM | IC50 (Renin [3]): 16 nM

CC(C)[C@H](C[C@H](O)[C@@H](N)CN1CC(=O)N(c2ccccc2Cl)CC1(C)C)C(=O)NCC(C)(C)C(N)=O.O=C(O)/C=C/C(=O)O
Ratio IC50 [1]: 1.2 | Activity (Rattus norvegicus): Non-toxic

CC[C@H](C[C@H](O)[C@@H](N)CN1CC(=O)N(c2ccccc2Cl)CC1(C)C)C(=O)Nc1ccc(F)cc1.O=C(O)/C=C/C(=O)O
Ratio IC50 [1]: 0.9 | IC50 (Renin [2]): 3.4 nM | IC50 (Renin [3]): 1.6 nM | Activity (Rattus norvegicus): Toxic

CC(C)NC(=O)[C@@H](C[C@H](O)[C@@H](N)CN1CC(=O)N(c2ccccc2Cl)CC1(C)C)C(C)C.O=C(O)/C=C/C(=O)O
Ratio IC50 [1]: 2.7 | IC50 (Renin [2]): 33 nM | IC50 (Renin [3]): 2.9 nM | Activity (Rattus norvegicus): Toxic

CC[C@H](C[C@H](O)[C@@H](N)CN1CC(=O)N(c2ccccc2Cl)CC1(C)C)C(=O)Nc1ncccc1C.O=C(O)/C=C/C(=O)O
Ratio IC50 [1]: 2.9 | IC50 (Renin [2]): 15 nM | IC50 (Renin [3]): 3.8 nM | Activity (Rattus norvegicus): Toxic

CC[C@H](C[C@H](O)[C@@H](N)CN1CC(=O)N(c2ccccc2Cl)CC1(C)C)C(=O)Nc1ccc(F)cn1.O=C(O)/C=C/C(=O)O
Ratio IC50 [1]: 0.6 | IC50 (Renin [2]): 2.1 nM | IC50 (Renin [3]): 1 nM | Activity (Rattus norvegicus): Toxic

C[C@H](C[C@H](O)[C@@H](N)CN1CC(=O)N(c2ccccc2Cl)CC1(C)C)C(=O)N[C@H]1C2CC3CC1C[C@](O)(C3)C2.O=C(O)/C=C/C(=O)O
Ratio IC50 [1]: 1.6 | IC50 (Renin [2]): 7.3 nM | IC50 (Renin [3]): 1.1 nM | Activity (Rattus norvegicus): Non-toxic

CC(C)CNC(=O)C(C)(C)C[C@H](O)[C@@H](N)CN1CC(=O)N(c2cc(F)ccc2Cl)CC1(C)C.O=C(O)/C=C/C(=O)O
Ratio IC50 [1]: 132 | IC50 (Renin [2]): 738 nM | IC50 (Renin [3]): 97 nM | Activity (Rattus norvegicus): Toxic

CC(C)[C@H](C[C@H](O)[C@@H](N)CN1CC(=O)N(c2ccccc2Cl)CC1(C)C)C(=O)Nc1ccc(F)c(F)c1.O=C(O)/C=C/C(=O)O
Ratio IC50 [1]: 4.5 | IC50 (Renin [2]): 21 nM | IC50 (Renin [3]): 1.9 nM | Activity (Rattus norvegicus): Toxic

CC(C)[C@H](C[C@H](O)[C@@H](N)CN1CC(=O)N(c2ccccc2Cl)CC1(C)C)C(=O)Nc1ccccn1.O=C(O)/C=C/C(=O)O
Ratio IC50 [1]: 0.7 | IC50 (Renin [2]): 3.4 nM | IC50 (Renin [3]): 1.8 nM | Activity (Rattus norvegicus): Toxic

CC[C@H](C[C@H](O)[C@@H](N)CN1CC(=O)N(c2ccccc2Cl)CC1(C)C)C(=O)Nc1ccc(OC)cc1.O=C(O)/C=C/C(=O)O
Ratio IC50 [1]: 2.1 | IC50 (Renin [2]): 11 nM | IC50 (Renin [3]): 1.4 nM | Activity (Rattus norvegicus): Toxic

CC(C)[C@H](C[C@H](O)[C@@H](N)CN1CC(=O)N(c2ccccc2Cl)CC1(C)C)C(=O)Nc1ncc(F)cc1F.O=C(O)/C=C/C(=O)O
Ratio IC50 [1]: 0.7 | IC50 (Renin [2]): 3.3 nM | IC50 (Renin [3]): 1.7 nM | Activity (Rattus norvegicus): Toxic

CC(C)[C@H](C[C@H](O)[C@@H](N)CN1CC(=O)N(c2ccccc2Cl)CC1(C)C)C(=O)NC12CC3CC(CC(O)(C3)C1)C2.O=C(O)/C=C/C(=O)O
Ratio IC50 [1]: 0.7 | IC50 (Renin [2]): 6.5 nM | IC50 (Renin [3]): 2 nM | Activity (Rattus norvegicus): Toxic

CC[C@H](C[C@H](O)[C@@H](N)CN1CC(=O)N(c2ccccc2Cl)CC1(C)C)C(=O)NCC(C)(C)C.O=C(O)/C=C/C(=O)O
Ratio IC50 [1]: 0.3 | IC50 (Renin [2]): 2.3 nM | IC50 (Renin [3]): 0.8 nM | Activity (Rattus norvegicus): Toxic

COC(=O)C(C)(C)CNC(=O)[C@@H](C[C@H](O)[C@@H](N)CN1CC(=O)N(c2ccccc2Cl)CC1(C)C)C(C)C.O=C(O)/C=C/C(=O)O
Ratio IC50 [1]: 1.6 | IC50 (Renin [2]): 23 nM | IC50 (Renin [3]): 1.8 nM | Activity (Rattus norvegicus): Toxic

CC[C@H](C[C@H](O)[C@@H](N)CN1CC(=O)N(c2ccccc2Cl)CC1(C)C)C(=O)N[C@H]1C2CC3CC1C[C@@](O)(C3)C2.O=C(O)/C=C/C(=O)O
Ratio IC50 [1]: 0.7 | IC50 (Renin [2]): 1.8 nM | IC50 (Renin [3]): 1.1 nM | Activity (Rattus norvegicus): Toxic

CC[C@H](C[C@H](O)[C@@H](N)CN1CC(=O)N(c2cc(F)ccc2C)CC1(C)C)C(=O)N[C@H]1C2CC3CC1C[C@](O)(C3)C2.O=C(O)/C=C/C(=O)O
Ratio IC50 [1]: 0.9 | IC50 (Renin [2]): 4.6 nM | IC50 (Renin [3]): 1.6 nM | Activity (Rattus norvegicus): Non-toxic

CC(C)[C@H](C[C@H](O)[C@@H](N)CN1CC(=O)N(c2ccccc2Cl)CC1(C)C)C(=O)Nc1ccccc1.O=C(O)/C=C/C(=O)O
Ratio IC50 [1]: 1.3 | IC50 (Renin [2]): 9.2 nM | IC50 (Renin [3]): 1.4 nM | Activity (Rattus norvegicus): Toxic

CC(C)[C@H](C[C@H](O)[C@@H](N)CN1CC(=O)N(c2ccccc2Cl)CC1(C)C)C(=O)NC1CCOCC1.O=C(O)/C=C/C(=O)O
Ratio IC50 [1]: 1.4 | IC50 (Renin [2]): 9.8 nM | IC50 (Renin [3]): 2 nM | Activity (Rattus norvegicus): Toxic

CC[C@H](C[C@H](O)[C@@H](N)CN1CC(=O)N(c2ccccc2Cl)CC1(C)C)C(=O)Nc1cc(OC)ccn1
Ratio IC50 [1]: 13 | IC50 (Renin [2]): 33 nM | IC50 (Renin [3]): 6.7 nM

CCCCNC(=O)[C@@H](C[C@H](O)[C@@H](N)CN1CC(=O)N(c2ccccc2Cl)CC1(C)C)C(C)C.O=C(O)/C=C/C(=O)O
Ratio IC50 [1]: 0.8 | Activity (Rattus norvegicus): Toxic

C[C@H](C[C@H](O)[C@@H](N)CN1CC(=O)N(c2ccccc2Cl)CC1(C)C)C(=O)NCC(C)(C)C
Ratio IC50 [1]: 0.5 | IC50 (Renin [2]): 2.1 nM | IC50 (Renin [3]): 1 nM
